Data: article PMC10328739 (Small (Weinheim an der Bergstrasse, Germany), 2021)

Assays:
[1] = test system: BRCA1-mutant human breast carcinoma xenograft MDA-MB-436; test: Tumor inhibition, MDA-MB-436 xenograft; assay type: in vivo, athymic nude mice; conditions: 20 mg kg^−1 IV, twice a week, six injections
[2] = Screening of micelle elongation; assay type: physicochemical; conditions: T2 micelles
How it was run: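 Drug loaded into T2 micelles at polymer/drug w/w 10/0, 10/1, 10/2, 10/4 and 10/8. Particle size and size distribution followed over time by DLS. Polymer concentration (1.25–80 mg mL⁻¹), temperature (4, 25, 37 °C) and NaCl (up to ≈4%) also varied. Each formulation scored as spherical, sphere+worm mix, worm, or precipitate.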

[3] = Maximal drug solubilization in POx micelles; assay type: physicochemical

Structure (SMILES)	antitumor activity (tumor growth inhibition) [1]	mass fraction of drug that inhibited elongation [2]	maximal solubilization ([3]; in T2 micelles)	maximal solubilization ([3]; in T3 micelles)
O=C(c1cc(Cc2n[nH]c(=O)c3ccccc23)ccc1F)N1CCN(C(=O)C2CC2)CC1 [Olaparib]	neither the blank spherical micelles nor the free olaparib (20 mg kg^−1) displayed inhibition of the tumor growth	–	–	–
CC(=O)O[C@H]1C(=O)[C@@]2(C)[C@H]([C@H](OC(=O)c3ccccc3)[C@]3(O)C[C@H](OC(=O)[C@H](O)[C@@H](NC(=O)c4ccccc4)c4ccccc4)C(C)=C1C3(C)C)[C@]1(OC(C)=O)CO[C@@H]1C[C@@H]2O [Paclitaxel]	–	≤ 10%	–	–
CS(=O)(=O)c1ccc(C(=O)Nc2ccc(Cl)c(-c3ccccn3)c2)c(Cl)c1 [Vismodegib]	–	≤ 10%	4 mg/mL	8 mg/mL
CC1(C)CCC(c2ccc(Cl)cc2)=C(CN2CCN(c3ccc(C(=O)NS(=O)(=O)c4ccc(N[C@H](CCN5CCOCC5)CSc5ccccc5)c(S(=O)(=O)C(F)(F)F)c4)cc3)CC2)C1 [ABT-263]	–	≤ 10%	4 mg/mL	8 mg/mL
